Laboratory results from ChEMBL document CHEMBL3244081, “Potential antitumor agents. 31. Quantitative structure-activity relationships for the antileukemic bis(guanylhydrazones)” (1979).

test system: not listed separately; assay: Displacement of ethidium from poly[d(A-T)]-poly[d(A-T)] DNA (unknown origin) by fluorimetric assay
Procedure, shortened: (§1)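 Relative binding to the synthetic duplex polymers was measured as fluorimetric displacement of bound ethidium, following the method of the earlier studies. Compounds were made up as 2 mM aqueous stock solutions, either from weighed salts or, where material was scarce, with the concentration set from published UV absorbance data before final dilution.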

Question: With `N=C(N)NN=C1C=CC(=NNC(=N)N)C=C1` as the compound, how does the C50 read?
Answer: 22 µM

Question: For `CCC(/C=N/NC(=N)N)=N\NC(=N)N.Cl`, which C50 is on record?
Answer: 112 µM

Question: For `C/C(=N\NC(=N)N)c1ccc(NC(=S)Nc2ccc(/C(C)=N/NC(=N)N)cc2)cc1`, which C50 is on record?
Answer: 1.2 µM

Question: For `Cl.N=C(N)N/N=C/c1ccc(/C=N/NC(=N)N)cc1`, which C50 is on record?
Answer: 2.9 µM

Question: For `N=C(N)N/N=C/c1ccc(NC(=O)Nc2ccc(/C=N/NC(=N)N)cc2)cc1`, which C50 is on record?
Answer: 0.3 µM

Question: With `CC(/C=N/NC(=N)N)=N\NC(=N)N` [MITOGUAZONE] as the compound, how does the C50 read?
Answer: 34 µM

Question: Which C50 does the source give for `C/C(=N\NC(=N)N)c1ccc(NC(=O)Nc2ccc(/C(C)=N/NC(=N)N)cc2)cc1` here?
Answer: 0.43 µM

Question: With `N=C(N)N/N=C/CCC/C=N/NC(=N)N` as the compound, how does the C50 read?
Answer: 70 µM

Question: With `CNC(=N)N/N=C/C(C)=N/NC(=N)NC` as the compound, how does the C50 read?
Answer: 27 µM

Question: For `N=C(N)c1ccc(/C=C/c2ccc(C(=N)N)cc2O)cc1` [HYDROXYSTILBAMIDINE], which C50 is on record?
Answer: 1.2 µM

Question: Which C50 does the source give for `CC(=N\NC(=N)N)/C(C)=N/NC(=N)N` here?
Answer: 14 µM

Question: For `C/C(=N\NC(=N)N)c1cccc(NC(=O)Nc2cccc(/C(C)=N/NC(=N)N)c2)c1`, which C50 is on record?
Answer: 0.42 µM

Question: Which C50 does the source give for `Cl.N=C(N)N/N=C/c1ccc(-c2ccc(/C=N/NC(=N)N)cc2)cc1` here?
Answer: 0.14 µM

Question: With `N=C(N)NCCCCCCCCCCNC(=N)N` [SYNTHALIN] as the compound, how does the C50 read?
Answer: 127 µM

Question: Which C50 does the source give for `C/C(=N\NC(=N)N)c1ccc(NC(=N)Nc2ccc(/C(C)=N/NC(=N)N)cc2)cc1` here?
Answer: 0.08 µM

Question: Which C50 does the source give for `CC(/C=N/N(C)C(=N)N)=N\N(C)C(=N)N` here?
Answer: 103 µM

test system: not listed separately; assay: Binding affinity to DNA (unknown origin) assessed as decrease in velocity of L1210 DNA-dependent DNA polymerase reaction

Question: For `N=C(N)NN=C1C=CC(=NNC(=N)N)C=C1`, which logIC50 is on record?
Answer: 2.85

Question: With `CCC(/C=N/NC(=N)N)=N\NC(=N)N.Cl` as the compound, how does the logIC50 read?
Answer: 2.87

Question: For `C/C(=N\NC(=N)N)c1ccc(NC(=S)Nc2ccc(/C(C)=N/NC(=N)N)cc2)cc1`, which logIC50 is on record?
Answer: 2.11

Question: For `Cl.N=C(N)N/N=C/c1ccc(/C=N/NC(=N)N)cc1`, which logIC50 is on record?
Answer: 1.9

Question: For `N=C(N)N/N=C/c1ccc(NC(=O)Nc2ccc(/C=N/NC(=N)N)cc2)cc1`, which logIC50 is on record?
Answer: 1.95

Question: Which logIC50 does the source give for `CC(/C=N/NC(=N)N)=N\NC(=N)N` [MITOGUAZONE] here?
Answer: 2.85

Question: For `C/C(=N\NC(=N)N)c1ccc(NC(=O)Nc2ccc(/C(C)=N/NC(=N)N)cc2)cc1`, which logIC50 is on record?
Answer: 1.95

Question: For `N=C(N)N/N=C/CCC/C=N/NC(=N)N`, which logIC50 is on record?
Answer: > 3

Question: For `N=C(N)N/N=C/C/C=N/NC(=N)N`, which logIC50 is on record?
Answer: > 3

Question: With `CNC(=N)N/N=C/C(C)=N/NC(=N)NC` as the compound, how does the logIC50 read?
Answer: 2.81

Question: Which logIC50 does the source give for `N=C(N)c1ccc(/C=C/c2ccc(C(=N)N)cc2O)cc1` [HYDROXYSTILBAMIDINE] here?
Answer: 1.6

Question: For `CC(=N\NC(=N)N)/C(C)=N/NC(=N)N`, which logIC50 is on record?
Answer: 2.7

Question: Which logIC50 does the source give for `C/C(=N\NC(=N)N)c1cccc(NC(=O)Nc2cccc(/C(C)=N/NC(=N)N)c2)c1` here?
Answer: 1.6

Question: Which logIC50 does the source give for `Cl.N=C(N)N/N=C/c1ccc(-c2ccc(/C=N/NC(=N)N)cc2)cc1` here?
Answer: 1.6

Question: For `N=C(N)NCCCCCCCCCCNC(=N)N` [SYNTHALIN], which logIC50 is on record?
Answer: > 3

Question: For `C/C(=N\NC(=N)N)c1ccc(NC(=N)Nc2ccc(/C(C)=N/NC(=N)N)cc2)cc1`, which logIC50 is on record?
Answer: 1.6

Question: With `CC(/C=N/N(C)C(=N)N)=N\N(C)C(=N)N` as the compound, how does the logIC50 read?
Answer: > 3

test system: L1210; assay: Anti-leukemic activity against mouse L1210 cells allografted in ip dosed DBA2 mouse assessed as increase in host lifespan administered qd for 1 to 4 days; type: functional

Question: For `N=C(N)NN=C1C=CC(=NNC(=N)N)C=C1`, which “log(activity)” value is on record?
Answer: <1.4

Question: With `CCC(/C=N/NC(=N)N)=N\NC(=N)N.Cl` as the compound, how does the “log(activity)” value read?
Answer: <1.4

Question: For `C/C(=N\NC(=N)N)c1ccc(NC(=S)Nc2ccc(/C(C)=N/NC(=N)N)cc2)cc1`, which “log(activity)” value is on record?
Answer: 1.97

Question: With `Cl.N=C(N)N/N=C/c1ccc(/C=N/NC(=N)N)cc1` as the compound, how does the “log(activity)” value read?
Answer: 1.84

Question: With `N=C(N)N/N=C/c1ccc(NC(=O)Nc2ccc(/C=N/NC(=N)N)cc2)cc1` as the compound, how does the “log(activity)” value read?
Answer: 2.08

Question: For `CC(/C=N/NC(=N)N)=N\NC(=N)N` [MITOGUAZONE], which “log(activity)” value is on record?
Answer: 2

Question: For `C/C(=N\NC(=N)N)c1ccc(NC(=O)Nc2ccc(/C(C)=N/NC(=N)N)cc2)cc1`, which “log(activity)” value is on record?
Answer: 2.47

Question: With `N=C(N)N/N=C/CCC/C=N/NC(=N)N` as the compound, how does the “log(activity)” value read?
Answer: <1.4

Question: With `N=C(N)N/N=C/C/C=N/NC(=N)N` as the compound, how does the “log(activity)” value read?
Answer: <1.4

Question: Which “log(activity)” value does the source give for `CNC(=N)N/N=C/C(C)=N/NC(=N)NC` here?
Answer: <1.4

Question: For `N=C(N)c1ccc(/C=C/c2ccc(C(=N)N)cc2O)cc1` [HYDROXYSTILBAMIDINE], which “log(activity)” value is on record?
Answer: 1.85

Question: For `CC(=N\NC(=N)N)/C(C)=N/NC(=N)N`, which “log(activity)” value is on record?
Answer: <1.4

Question: For `C/C(=N\NC(=N)N)c1cccc(NC(=O)Nc2cccc(/C(C)=N/NC(=N)N)c2)c1`, which “log(activity)” value is on record?
Answer: 2.1

Question: Which “log(activity)” value does the source give for `Cl.N=C(N)N/N=C/c1ccc(-c2ccc(/C=N/NC(=N)N)cc2)cc1` here?
Answer: 1.63

Question: For `N=C(N)NCCCCCCCCCCNC(=N)N` [SYNTHALIN], which “log(activity)” value is on record?
Answer: 2.11

Question: Which “log(activity)” value does the source give for `C/C(=N\NC(=N)N)c1ccc(NC(=N)Nc2ccc(/C(C)=N/NC(=N)N)cc2)cc1` here?
Answer: 1.82

Question: For `CC(/C=N/N(C)C(=N)N)=N\N(C)C(=N)N`, which “log(activity)” value is on record?
Answer: <1.4

test system: L1210; assay: Anti-leukemic activity against mouse L1210 cells allografted in ip dosed DBA2 mouse assessed as optimum drug dose required for the effect administered qd for 1 to 4 days; type: functional

Question: For `N=C(N)NN=C1C=CC(=NNC(=N)N)C=C1`, which log optimum dose is on record?
Answer: 1.88

Question: With `CCC(/C=N/NC(=N)N)=N\NC(=N)N.Cl` as the compound, how does the log optimum dose read?
Answer: 2

Question: Which log optimum dose does the source give for `C/C(=N\NC(=N)N)c1ccc(NC(=S)Nc2ccc(/C(C)=N/NC(=N)N)cc2)cc1` here?
Answer: 1.4

Question: With `Cl.N=C(N)N/N=C/c1ccc(/C=N/NC(=N)N)cc1` as the compound, how does the log optimum dose read?
Answer: 1.6

Question: With `N=C(N)N/N=C/c1ccc(NC(=O)Nc2ccc(/C=N/NC(=N)N)cc2)cc1` as the compound, how does the log optimum dose read?
Answer: 1.48

Question: For `CC(/C=N/NC(=N)N)=N\NC(=N)N` [MITOGUAZONE], which log optimum dose is on record?
Answer: 1.7

Question: For `C/C(=N\NC(=N)N)c1ccc(NC(=O)Nc2ccc(/C(C)=N/NC(=N)N)cc2)cc1`, which log optimum dose is on record?
Answer: 1.4

Question: With `N=C(N)N/N=C/CCC/C=N/NC(=N)N` as the compound, how does the log optimum dose read?
Answer: 1.87

Question: With `N=C(N)N/N=C/C/C=N/NC(=N)N` as the compound, how does the log optimum dose read?
Answer: 2.3

Question: With `CNC(=N)N/N=C/C(C)=N/NC(=N)NC` as the compound, how does the log optimum dose read?
Answer: 2.3

Question: For `N=C(N)c1ccc(/C=C/c2ccc(C(=N)N)cc2O)cc1` [HYDROXYSTILBAMIDINE], which log optimum dose is on record?
Answer: 1.87

Question: With `CC(=N\NC(=N)N)/C(C)=N/NC(=N)N` as the compound, how does the log optimum dose read?
Answer: 2.18

Question: Which log optimum dose does the source give for `C/C(=N\NC(=N)N)c1cccc(NC(=O)Nc2cccc(/C(C)=N/NC(=N)N)c2)c1` here?
Answer: 1.48

Question: For `Cl.N=C(N)N/N=C/c1ccc(-c2ccc(/C=N/NC(=N)N)cc2)cc1`, which log optimum dose is on record?
Answer: 1.3

Question: With `N=C(N)NCCCCCCCCCCNC(=N)N` [SYNTHALIN] as the compound, how does the log optimum dose read?
Answer: 0.6

Question: Which log optimum dose does the source give for `C/C(=N\NC(=N)N)c1ccc(NC(=N)Nc2ccc(/C(C)=N/NC(=N)N)cc2)cc1` here?
Answer: 0.7

Question: For `CC(/C=N/N(C)C(=N)N)=N\N(C)C(=N)N`, which log optimum dose is on record?
Answer: 2.18

test system: not listed separately; assay: Displacement of ethidium from poly[d(G-C)]-poly[d(G-C)] DNA (unknown origin) by fluorimetric assay; procedure, shortened: as §1

Question: For `N=C(N)NN=C1C=CC(=NNC(=N)N)C=C1`, which C50 is on record?
Answer: 200 µM

Question: For `CCC(/C=N/NC(=N)N)=N\NC(=N)N.Cl`, which C50 is on record?
Answer: 248 µM

Question: For `C/C(=N\NC(=N)N)c1ccc(NC(=S)Nc2ccc(/C(C)=N/NC(=N)N)cc2)cc1`, which C50 is on record?
Answer: 3.4 µM

Question: For `Cl.N=C(N)N/N=C/c1ccc(/C=N/NC(=N)N)cc1`, which C50 is on record?
Answer: 7.6 µM

Question: Which C50 does the source give for `N=C(N)N/N=C/c1ccc(NC(=O)Nc2ccc(/C=N/NC(=N)N)cc2)cc1` here?
Answer: 0.69 µM

Question: Which C50 does the source give for `CC(/C=N/NC(=N)N)=N\NC(=N)N` [MITOGUAZONE] here?
Answer: 128 µM

Question: For `C/C(=N\NC(=N)N)c1ccc(NC(=O)Nc2ccc(/C(C)=N/NC(=N)N)cc2)cc1`, which C50 is on record?
Answer: 1.3 µM

Question: With `N=C(N)N/N=C/CCC/C=N/NC(=N)N` as the compound, how does the C50 read?
Answer: 81 µM

Question: Which C50 does the source give for `CNC(=N)N/N=C/C(C)=N/NC(=N)NC` here?
Answer: 111 µM

Question: For `N=C(N)c1ccc(/C=C/c2ccc(C(=N)N)cc2O)cc1` [HYDROXYSTILBAMIDINE], which C50 is on record?
Answer: 6.7 µM

Question: Which C50 does the source give for `CC(=N\NC(=N)N)/C(C)=N/NC(=N)N` here?
Answer: 51 µM

Question: Which C50 does the source give for `C/C(=N\NC(=N)N)c1cccc(NC(=O)Nc2cccc(/C(C)=N/NC(=N)N)c2)c1` here?
Answer: 1.6 µM

Question: With `Cl.N=C(N)N/N=C/c1ccc(-c2ccc(/C=N/NC(=N)N)cc2)cc1` as the compound, how does the C50 read?
Answer: 1 µM

Question: Which C50 does the source give for `N=C(N)NCCCCCCCCCCNC(=N)N` [SYNTHALIN] here?
Answer: 191 µM

Question: With `C/C(=N\NC(=N)N)c1ccc(NC(=N)Nc2ccc(/C(C)=N/NC(=N)N)cc2)cc1` as the compound, how does the C50 read?
Answer: 0.2 µM

Question: With `CC(/C=N/N(C)C(=N)N)=N\N(C)C(=N)N` as the compound, how does the C50 read?
Answer: 379 µM
